Source: ChEMBL document CHEMBL4138315, “Synthesis and Evaluation of a Novel Bivalent Selective Antagonist for the Mu-Delta Opioid Receptor Heterodimer that Reduces Morphine Withdrawal in Mice” (J Med Chem, 2018)
Active and inactive are the calls of the source. The calls are words filed in the database; no cut-off is given here.

Experiments:
[1] = molecular target: Mu-type opioid receptor (Homo sapiens, UniProt P35372); test: Antagonist activity at human MOR expressed in CHO cell membranes assessed as inhibition of CYM51010-induced [35S]-GTPgammaS binding preincubated for 5 mins followed by CYM51010 and [35S]-GTPgammaS addition measured after 80 mins; assay type: functional; details: cho
Mu-type opioid receptor, sequence (P35372 whole entry): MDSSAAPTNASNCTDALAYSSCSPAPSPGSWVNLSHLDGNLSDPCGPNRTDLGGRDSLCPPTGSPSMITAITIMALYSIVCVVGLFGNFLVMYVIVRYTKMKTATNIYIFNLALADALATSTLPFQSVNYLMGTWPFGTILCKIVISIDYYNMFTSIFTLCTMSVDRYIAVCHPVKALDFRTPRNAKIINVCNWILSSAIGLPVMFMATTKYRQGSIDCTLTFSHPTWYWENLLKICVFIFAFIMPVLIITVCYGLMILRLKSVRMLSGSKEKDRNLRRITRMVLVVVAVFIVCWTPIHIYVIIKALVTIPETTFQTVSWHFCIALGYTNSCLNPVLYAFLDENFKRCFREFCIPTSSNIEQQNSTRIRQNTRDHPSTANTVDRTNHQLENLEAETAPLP
Summary of the method: (§1)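 Membranes from CHO cells stably expressing human opioid receptor (N-terminal tagged) were preincubated 5 min with antagonist concentration curves, then given 1 µM CYM51010 and 0.1 nM 35S-GTPγS; 30°C, 80 min, GF/B filtration, scintillation counting. Normalized to CYM51010 alone (100%) and vehicle (0%). Fits: 1-site for MOR/DOR (IC50), 2-site for MDOR (IC50HIGH). N = 3-4, duplicate, mean ± SEM.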

[2] = tested on: Mus musculus; test: Reduction in morphine dependence expression in acute morphine dependence ICR mouse model assessed as reduction in jumping behavior at 1 nmol, icv up to 20 mins; assay type: functional, organism-based
Summary of the method: (§2)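 Acute dependence: morphine 100 mg/kg sc, then naloxone 10 mg/kg ip 4 h later. 1 nmol icv or vehicle given 5 min before naloxone; one control arm had no naloxone. Mice observed 20 min in plexiglass cylinders; jumps counted, then urine and feces weighed.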

[3] = tested on: Mus musculus; test: Reduction in morphine dependence expression in acute morphine dependence ICR mouse model assessed as reduction in GI output at 1 nmol, icv up to 20 mins; assay type: functional, organism-based; summary of the method: as §2
[4] = molecular target: T1, Delta-type opioid receptor (Homo sapiens, UniProt P41143); test: Antagonist activity at human DOR expressed in CHO cell membranes assessed as inhibition of CYM51010-induced [35S]-GTPgammaS binding preincubated for 5 mins followed by CYM51010 and [35S]-GTPgammaS addition measured after 80 mins; assay type: functional; details: cho; summary of the method: as §1
T1 sequence (P41143 whole entry): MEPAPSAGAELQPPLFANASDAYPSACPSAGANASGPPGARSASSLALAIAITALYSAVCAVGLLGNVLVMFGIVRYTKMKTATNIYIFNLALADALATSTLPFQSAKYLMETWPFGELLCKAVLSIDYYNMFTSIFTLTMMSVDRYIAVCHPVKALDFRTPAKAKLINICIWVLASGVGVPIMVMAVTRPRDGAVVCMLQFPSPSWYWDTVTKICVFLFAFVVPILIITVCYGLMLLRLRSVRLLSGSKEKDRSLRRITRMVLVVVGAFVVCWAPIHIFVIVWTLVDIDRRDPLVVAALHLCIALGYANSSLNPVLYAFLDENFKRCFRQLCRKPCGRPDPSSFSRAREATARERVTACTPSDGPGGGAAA

[5] = molecular target: T1, Delta-type opioid receptor; test: Displacement of [3H]-diprenorphine from human DOR expressed in CHO cell membranes after 80 mins by scintillation counting analysis; details: cho
Summary of the method: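 Competition binding on MOR-, DOR- or MDOR-CHO membranes used a fixed 3H-diprenorphine level against competitor concentration curves; 30°C, 80 min, GF/B filtration, scintillation counting. Nonspecific binding defined with 500 nM each DMT-Tic-Ala-OH and CTAP. Ki was derived from IC50 and the 3H-diprenorphine KD in each line; MDOR data fitted with a 2-site model. N = 3-4, mean ± SEM.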

[6] = molecular target: Kappa-type opioid receptor (Homo sapiens) (UniProt P41145); test: Antagonist activity at human KOR expressed in CHO cell membranes assessed as inhibition of U50488-induced [35S]-GTPgammaS binding preincubated for 5 mins followed by U50488 and [35S]-GTPgammaS addition measured after 80 mins; assay type: functional
Kappa-type opioid receptor (Homo sapiens), sequence (P41145 whole entry): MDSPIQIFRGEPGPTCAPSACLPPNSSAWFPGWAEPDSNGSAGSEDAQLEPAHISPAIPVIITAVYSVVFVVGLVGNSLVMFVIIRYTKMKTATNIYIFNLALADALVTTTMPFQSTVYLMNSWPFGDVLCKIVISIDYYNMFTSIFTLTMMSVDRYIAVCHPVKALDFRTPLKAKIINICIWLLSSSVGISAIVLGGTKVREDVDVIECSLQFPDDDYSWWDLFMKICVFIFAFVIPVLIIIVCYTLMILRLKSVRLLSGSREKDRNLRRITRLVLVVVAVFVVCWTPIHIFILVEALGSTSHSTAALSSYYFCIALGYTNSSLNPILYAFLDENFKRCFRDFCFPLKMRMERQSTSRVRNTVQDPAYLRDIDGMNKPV
Summary of the method: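 KOR-CHO membranes (human receptor, N-terminal tag), antagonist concentration curve preincubated 5 min, then 1 µM U50,488 plus 0.1 nM 35S-GTPγS added. Incubated 30°C, 80 min; filtration and scintillation counting. Vehicle 0.1% DMSO in assay buffer with 0.1% BSA. Normalized to agonist alone (100%) and vehicle (0%). One-site curve fit; N = 3 independent experiments in duplicate.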

[7] = tested on: Mus musculus; test: Reduction in morphine dependence expression in acute morphine dependence ICR mouse model assessed as inhibition of naloxone-precipitated jumping behavior at 1 nmol, icv administered 5 mins prior to naloxone injection measured up to 20 mins relative to control; assay type: functional; parameters: scale not given: the % may be the effect or the level left; summary of the method: as §2
[8] = molecular target: Opioid receptors; mu & delta (Homo sapiens, UniProt P41143+P35372); test: Displacement of [3H]-diprenorphine from human mu-delta opioid receptor heterodimer expressed in CHO cell membranes at high site fraction after 80 mins by scintillation counting analysis relative to control
Opioid receptors; mu & delta, sequence (P35372 whole entry, looked up): as the sequence (P35372 whole entry) above
Opioid receptors; mu & delta, sequence (P41143 whole entry, looked up): as the sequence (P41143 whole entry) above

N[C@@H](Cc1ccc(O)cc1)C(=O)N1Cc2ccccc2C[C@@H]1C(=O)NCC(=O)NCCCCC(=O)N[C@H](CCCCNC(=O)CCCCNC(=O)CNC(=O)[C@@H](Cc1cccc2ccccc12)NC(=O)[C@H](Cc1ccccc1)NC(=O)[C@@H]1CCCN1C(=O)[C@@H](N)Cc1ccc(O)cc1)C(=O)O
IC50 [1]: > 1000 nM
Activity [2]: inactive
Activity [3]: Active
IC50 [4]: 76 nM
Ki [5]: 84 nM
inhibition [6]: inactive
Activity [7]: 53.2%
Imax [8]: 11%
